Our source for the Activity values is ChEMBL document CHEMBL2407049, “Cyclopeptide alkaloids: stereochemistry and synthesis of the precursors of discarines C and D and myrianthine A” (2013).

The test system of one test is Staphylococcus aureus. The test can be described thus: Antibacterial activity against Staphylococcus aureus ATCC 6538p assessed as concentration required to inhibit bacterial growth after 24 hrs by TLC assay. Format: functional. Put shortly: (§1)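 Direct TLC bioautography: compound amounts from 50 to 1.56 μg applied to precoated TLC plates, overlaid with Mueller Hinton or Sabouraud agar inoculated with microorganism suspension (10⁵ cfu mL⁻¹). Plates incubated 24 h at 37 °C, then stained with aqueous 2,3,5-triphenyltetrazolium chloride (1 mg mL⁻¹). The lowest amount giving an inhibition zone was recorded; <50 μg counted active. Triplicate.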

The next test relates to Cryptococcus neoformans. Kind of test: Antifungal activity against Cryptococcus neoformans ATCC 28952 assessed as concentration required to inhibit fungal growth after 24 hrs by TLC assay. Format: functional. Put shortly:
as §1

The next test has as its system Saccharomyces cerevisiae. Kind of test: Antifungal activity against Saccharomyces cerevisiae ATCC 2601 assessed as concentration required to inhibit fungal growth after 24 hrs by TLC assay. Format: functional. Put shortly: as §1
The subject of test [1] is Staphylococcus epidermidis. The test can be described thus: Antibacterial activity against Staphylococcus epidermidis ATCC 12228 assessed as concentration required to inhibit bacterial growth after 24 hrs by TLC assay. It counts as functional. A digest of the protocol:
as §1

In a further test the test system is Kocuria rhizophila. The test can be described thus: Antibacterial activity against Micrococcus luteus ATCC 9341 assessed as concentration required to inhibit bacterial growth after 24 hrs by TLC assay. It counts as functional. A digest of the protocol:
as §1

The next test deals with Candida albicans. Kind of test: Antifungal activity against Candida albicans ATCC 10231 assessed as concentration required to inhibit fungal growth after 24 hrs by TLC assay. It counts as functional. A digest of the protocol:
as §1

The next test has as its system Escherichia coli. The test can be described thus: Antibacterial activity against Escherichia coli ATCC 11103 assessed as concentration required to inhibit bacterial growth after 24 hrs by TLC assay. Format: functional. A digest of the protocol: as §1
Test [2] can be described thus: Antibacterial activity against Salmonella Setubal ATCC 19196 assessed as concentration required to inhibit bacterial growth after 24 hrs by TLC assay. Format: functional, Salmonella enterica subsp. enterica serovar Setubal. Put shortly:
as §1

The next test concerns Klebsiella pneumoniae. The test can be described thus: Antibacterial activity against Klebsiella pneumoniae ATCC 10031 assessed as concentration required to inhibit bacterial growth after 24 hrs by TLC assay. Format: functional. A digest of the protocol: as §1
The subject of another test is Candida tropicalis. Kind of test: Antifungal activity against Candida tropicalis ATCC 750 assessed as concentration required to inhibit fungal growth after 24 hrs by TLC assay. Format: functional. A digest of the protocol:
as §1

Another test has as its system Candida dubliniensis. Kind of test: Antifungal activity against Candida dubliniensis SM 26 clinical isolate assessed as concentration required to inhibit fungal growth after 24 hrs by TLC assay. Format: functional. Put shortly: as §1

On to `CC(C)C[C@@H](C(=O)N[C@@H]1C(=O)N[C@@H](Cc2ccccc2)C(=O)N/C=C\c2ccc(cc2)O[C@H]1c1ccccc1)N(C)C`, for which the Activity (with Staphylococcus aureus; with Cryptococcus neoformans; with Saccharomyces cerevisiae; in test [1]; in the test on Kocuria rhizophila; with Candida albicans) was greater than 50 µg each time. In addition, the Activity (in the test on Escherichia coli; in [2]; in the test on Klebsiella pneumoniae; in the test on Candida tropicalis; in the test with Candida dubliniensis) was greater than 50 µg in each case.
On to `COC(=O)[C@H](CC(C)C)NC(=O)[C@H](NC(=O)[C@@H](N)CC(C)C)[C@@H](O)c1ccccc1`, for which the Activity (with Staphylococcus aureus; with Cryptococcus neoformans; in the test on Saccharomyces cerevisiae; in test [1]; in the test on Kocuria rhizophila; in the test on Candida albicans) was less than 50 µg each time. Also, the Activity (with Escherichia coli; in test [2]; in the test with Klebsiella pneumoniae; in the test with Candida tropicalis; in the test on Candida dubliniensis) was less than 50 µg each time.
On to `COC(=O)[C@H](Cc1ccccc1)NC(=O)[C@@H](NC(=O)[C@@H](N)CC(C)C)[C@H](O)c1ccccc1`, for which the Activity in the test on Staphylococcus aureus was less than 50 µg; in the test with Cryptococcus neoformans, less than 50 µg; with Saccharomyces cerevisiae, less than 50 µg; in test [1] it was greater than 50 µg; in the test with Kocuria rhizophila it was less than 50 µg; in the test with Candida albicans, less than 50 µg. For the same compound, the Activity with Escherichia coli was 1.5 µg; in test [2], less than 50 µg; in the test on Klebsiella pneumoniae, less than 50 µg; in the test with Candida tropicalis, less than 50 µg; in the test on Candida dubliniensis it was less than 50 µg.
For the compound `CC[C@H](C)[C@H](NC(=O)[C@H](NC(=O)[C@@H](N)CC(C)C)[C@@H](O)c1ccccc1)C(=O)OC`, the Activity (with Staphylococcus aureus; with Cryptococcus neoformans; in the test with Saccharomyces cerevisiae; in [1]; with Kocuria rhizophila; with Candida albicans) was less than 50 µg throughout. The Activity (in the test with Escherichia coli; in test [2]; in the test with Klebsiella pneumoniae; in the test with Candida tropicalis; with Candida dubliniensis) was less than 50 µg throughout.
With `COC(=O)[C@H](Cc1ccccc1)NC(=O)[C@H](NC(=O)[C@H](CC(C)C)N(C)C)[C@@H](O)c1ccccc1`, the Activity (in the test on Staphylococcus aureus; in the test on Cryptococcus neoformans; in the test on Saccharomyces cerevisiae; in [1]; in the test with Kocuria rhizophila; in the test with Candida albicans) was less than 50 µg each time. The Activity (in the test with Escherichia coli; in test [2]; in the test with Klebsiella pneumoniae; in the test on Candida tropicalis; in the test with Candida dubliniensis) was less than 50 µg in each case.
`COC(=O)[C@H](Cc1ccccc1)NC(=O)[C@H]([C@H](O)c1ccccc1)N1CN(C)[C@@H](CC(C)C)C1=O`: the Activity in the test with Staphylococcus aureus is less than 50 µg; in the test with Cryptococcus neoformans, less than 50 µg; in the test with Saccharomyces cerevisiae, less than 50 µg; in [1] it was 50 µg; in the test on Kocuria rhizophila it was less than 50 µg; in the test with Candida albicans, less than 50 µg. For the same compound, the Activity with Escherichia coli was greater than 50 µg; in [2], 25 µg; in the test with Klebsiella pneumoniae, 50 µg; in the test on Candida tropicalis, less than 50 µg; in the test on Candida dubliniensis, less than 50 µg.
`CC[C@H](C)[C@@H]1NC(=O)[C@@H](NC(=O)[C@H](CC(C)C)N(C)C)[C@H](c2ccccc2)Oc2ccc(cc2)/C=C\NC1=O` (mixture of isomers): the Activity (with Staphylococcus aureus; in the test with Cryptococcus neoformans; in the test on Saccharomyces cerevisiae; in test [1]; in the test with Kocuria rhizophila; in the test on Candida albicans) was greater than 50 µg in each case. The Activity (with Escherichia coli; in test [2]; with Klebsiella pneumoniae; in the test with Candida tropicalis; in the test on Candida dubliniensis) was greater than 50 µg throughout.
In the case of `CC(C)C[C@@H]1NC(=O)[C@@H](NC(=O)[C@H](CC(C)C)N(C)C)[C@H](c2ccccc2)Oc2ccc(cc2)/C=C\NC1=O` (mixture of isomers), the Activity (in the test with Staphylococcus aureus; in the test on Cryptococcus neoformans; with Saccharomyces cerevisiae; in test [1]; in the test with Kocuria rhizophila; in the test on Candida albicans) was greater than 50 µg in each case. In addition, the Activity (in the test with Escherichia coli; in [2]; in the test on Klebsiella pneumoniae; in the test with Candida tropicalis; in the test with Candida dubliniensis) was greater than 50 µg throughout.
With `CC[C@H](C)[C@H](NC(=O)[C@@H]([C@H](Oc1ccc(C=O)cc1)c1ccccc1)N1CN(C)[C@@H](CC(C)C)C1=O)C(=O)OC` (mixture of isomers), the Activity (in the test on Staphylococcus aureus; with Cryptococcus neoformans; in the test on Saccharomyces cerevisiae; in test [1]; with Kocuria rhizophila; with Candida albicans) was less than 50 µg throughout. For the same compound, the Activity (in the test with Escherichia coli; in [2]; in the test on Klebsiella pneumoniae; in the test with Candida tropicalis; with Candida dubliniensis) was less than 50 µg throughout.
As to `CC[C@H](C)[C@H](NC(=O)[C@H]([C@@H](Oc1ccc(C=O)cc1)c1ccccc1)N1CN(C)[C@@H](CC(C)C)C1=O)C(=O)OC` (mixture of isomers), the Activity (in the test on Staphylococcus aureus; in the test with Cryptococcus neoformans; with Saccharomyces cerevisiae; in [1]; with Kocuria rhizophila; with Candida albicans) was less than 50 µg in each case. Moreover, the Activity (with Escherichia coli; in [2]; in the test on Klebsiella pneumoniae; in the test with Candida tropicalis; in the test with Candida dubliniensis) was less than 50 µg in each case.
In the case of `COC(=O)[C@H](Cc1ccccc1)NC(=O)[C@@H]([C@H](Oc1ccc(C=O)cc1)c1ccccc1)N1CN(C)[C@@H](CC(C)C)C1=O` (mixture of isomers), the Activity (with Staphylococcus aureus; with Cryptococcus neoformans; in the test on Saccharomyces cerevisiae; in test [1]; in the test with Kocuria rhizophila; in the test with Candida albicans) was less than 50 µg each time. Moreover, the Activity (in the test on Escherichia coli; in test [2]; with Klebsiella pneumoniae; in the test on Candida tropicalis; in the test on Candida dubliniensis) was less than 50 µg in each case.
Consider `COC(=O)[C@H](CC(C)C)NC(=O)[C@H]([C@@H](Oc1ccc(C=O)cc1)c1ccccc1)N1CN(C)[C@@H](CC(C)C)C1=O` (mixture of isomers), for which the Activity (in the test with Staphylococcus aureus; in the test with Cryptococcus neoformans; in the test with Saccharomyces cerevisiae; in test [1]; in the test with Kocuria rhizophila; in the test with Candida albicans) was less than 50 µg each time. The Activity (in the test on Escherichia coli; in test [2]; in the test with Klebsiella pneumoniae; with Candida tropicalis; in the test with Candida dubliniensis) was less than 50 µg each time.
`COC(=O)[C@H](CC(C)C)NC(=O)[C@@H]([C@H](Oc1ccc(C=O)cc1)c1ccccc1)N1CN(C)[C@@H](CC(C)C)C1=O` (mixture of isomers): the Activity (with Staphylococcus aureus; in the test with Cryptococcus neoformans; with Saccharomyces cerevisiae; in test [1]; with Kocuria rhizophila; in the test with Candida albicans) was less than 50 µg each time. In addition, the Activity (in the test with Escherichia coli; in test [2]; in the test on Klebsiella pneumoniae; in the test with Candida tropicalis; in the test on Candida dubliniensis) was less than 50 µg in each case.
With `COC(=O)[C@H](Cc1ccccc1)NC(=O)[C@H]([C@@H](Oc1ccc(C=O)cc1)c1ccccc1)N1CN(C)[C@@H](CC(C)C)C1=O` (mixture of isomers), the Activity (in the test with Staphylococcus aureus; with Cryptococcus neoformans; in the test on Saccharomyces cerevisiae; in test [1]; in the test with Kocuria rhizophila; in the test with Candida albicans) was less than 50 µg in each case. The Activity (in the test with Escherichia coli; in test [2]; with Klebsiella pneumoniae; with Candida tropicalis; in the test with Candida dubliniensis) was less than 50 µg each time.
